High-throughput results deposited in PubChem by Johns Hopkins Ion Channel Center.
This is a sample that favours compounds with a hit; in the whole collection about 3.8% have one here.
Kir21 inh = inhibitors of mouse Kir2.1 inward-rectifier potassium channel | P35561 | HEK293-Kir2.1, FluxOR thallium flux fluorescence; stronger effect = lower value | B-score at 10 µM | 0.85% of 310,000 active | AID 1672;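 active = fluorescence ratio B-score at or below minus 3 SD of library scores, with starting-brightness B-score within 2 SD, cut at about -4.2 in these data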;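 also: channel flux triggered by added potassium and thallium sulfate stimulus; B-score of peak minus minimum fluorescence over baseline after thallium stimulus; more negative B-score means stronger Kir2.1 block with less thallium influx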
KCNQ1 act = potentiators or activators of human KCNQ1 potassium channel; 0.35% of 310,000 active; CHO-K1 KCNQ1, thallium flux FluxOR fluorescence; stronger effect = higher value; P51787; AID 2648; B-score at 10 µM;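 active = fluorescence ratio B-score, a plate-corrected score, at least three library SD, with initial intensity B-score within 5 SD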
Target sequence (P51787 whole entry, looked up): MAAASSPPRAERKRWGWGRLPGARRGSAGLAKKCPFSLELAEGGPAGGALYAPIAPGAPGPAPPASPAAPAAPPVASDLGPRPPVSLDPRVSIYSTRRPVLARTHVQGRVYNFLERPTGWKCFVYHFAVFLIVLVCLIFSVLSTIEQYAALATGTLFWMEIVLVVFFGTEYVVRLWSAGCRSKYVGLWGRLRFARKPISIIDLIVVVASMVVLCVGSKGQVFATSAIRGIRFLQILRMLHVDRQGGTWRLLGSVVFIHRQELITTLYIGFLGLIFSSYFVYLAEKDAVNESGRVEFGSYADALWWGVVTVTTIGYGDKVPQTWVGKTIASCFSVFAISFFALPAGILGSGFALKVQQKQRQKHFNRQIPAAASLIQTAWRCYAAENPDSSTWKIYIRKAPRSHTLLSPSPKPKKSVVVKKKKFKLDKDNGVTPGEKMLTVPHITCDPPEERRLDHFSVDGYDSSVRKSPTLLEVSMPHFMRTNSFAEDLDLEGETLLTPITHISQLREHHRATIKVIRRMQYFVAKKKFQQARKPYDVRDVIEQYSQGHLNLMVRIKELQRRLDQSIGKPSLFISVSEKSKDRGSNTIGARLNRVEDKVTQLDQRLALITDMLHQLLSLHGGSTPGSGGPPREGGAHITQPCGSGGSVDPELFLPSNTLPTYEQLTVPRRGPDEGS
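Assay system: stable KCNQ1 CHO-K1 line; medium: assay buffer, equal DMSO in all wells; timing: 90 min dye loading and 20 min compound exposure, both at room temperature; technique: kinetic FluxOR thallium fluorescence, 10-s 1-Hz baseline, 110-s post-stimulus read; read-out basis: B score of baseline-normalized fluorescence ratio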
hERG protect = compounds protecting human hERG from proarrhythmic drug block; Q12809; CHO-hERG, FluxOR thallium flux, dofetilide IC70 present; activation (rescue from dofetilide block), less the hit threshold, % at 10 µM; 0.51% of 310,000 active; AID 1511;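 active = activation above the mean of controls blocked by dofetilide plus 5 SD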;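 also: thallium influx through hERG after potassium depolarization seen as dye fluorescence rise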
KCNQ1 block = inhibitors of human KCNQ1 potassium channel; CHO-K1 KCNQ1, FluxOR thallium flux fluorescence; stronger effect = higher value; B-score at 10 µM; 1.3% of 310,000 active; AID 2642;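 active = compounds whose thallium flux B-score, printed positive for inhibition, exceeds three library SD while starting fluorescence stays within three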;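 also: channel opened by potassium depolarization with thallium stimulus after 20 min compound exposure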
KCNK9 block = human KCNK9 channel inhibition | Q9NPC2 | HEK293 KCNK9, FluxOR thallium flux fluorescence; stronger effect = lower value | 1.2% of 310,000 active | B-score at 10 µM;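 active = ratio B-score over 3 SD below the library mean, with starting fluorescence within 5 SD of its mean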;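 also: negative B-score means less thallium flux so channel inhibition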
KCNK3 inh = human KCNK3 channel inhibition, primary screen | O14649 | CHO-KCNK3 thallium flux, FluxOR fluorescence; stronger effect = lower value | B-score at 10 µM | 0.84% of 340,000 active | AID 602410;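 active = B-score under library mean minus 4 SD, starting fluorescence ratio at most library mean plus 5 SD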;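 also: more negative B-score means stronger inhibition of thallium flux through KCNK3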
Numbers stand for hits; n = inactive; x = not tested or not shown.

SMILES	Kir21 inh	KCNQ1 act	hERG protect	KCNQ1 block	KCNK9 block	KCNK3 inh
NC(=O)c1cccc2c1C(=O)N(C1CCCCC1)C2	n	n	n	n	n	n
C/C=C/c1ccc(OCCNCc2ccccc2)c(OC)c1	n	n	n	n	n	n
COc1ccccc1-n1c(C)nc(=O)c(-c2ccccc2)c1C	n	n	5.3	n	n	n
COc1cc(OC)cc(C(C)=O)c1	n	n	5.7	n	n	n
Cc1ccc2nc3c(c(Nc4ccccc4)c2c1)CCC3	-4.4	n	n	n	n	n
CC(C)Oc1ccc(C(=O)Nc2ccc(S(=O)(=O)N3CCN(C)CC3)cc2)cc1	n	n	n	n	-7.34	n
CNC(=O)c1ccccc1NC(=O)c1ccc(C)c(S(=O)(=O)N2CCCCC2)c1	n	n	8.7	n	n	n
Cc1ccccc1NCC(=O)N/N=C/c1c(C)c(C(=O)c2ccc(Cl)cc2)n2ccccc12	n	n	n	7	n	n
Cc1c2ccccc2cc[n+]1CCCS(=O)(=O)[O-]	n	n	n	n	n	n
CC(=O)c1cc2c(cc1NC(=O)CN(C)S(=O)(=O)c1cccs1)OCO2	x	x	x	x	x	n
CCc1noc(C)c1C(=O)N1CCOCC1	n	n	n	n	n	n
C/C(=N\OCc1ccccc1C#N)c1cc2ccccc2o1	n	n	n	n	-7.1	n
CC(C)c1nc2sc3ccccc3c(=O)c2c(=O)n1Cc1ccccc1	n	n	n	6	n	n
COc1ccc(Cl)cc1NS(=O)(=O)c1ccc(OC)c(OC)c1	-8.16	n	n	n	n	n
Cc1ccc(C)c(N2CCN(C(=O)CCc3nc(-c4ccccc4Cl)no3)CC2)c1	x	x	x	x	x	n
CCC(=O)N/N=C/c1ccc(OS(=O)(=O)c2ccccc2)cc1	n	n	n	n	n	n
COc1ccc(OC(=O)c2cccnc2)cc1	n	n	n	n	n	n
Oc1ccc(CN2CCc3ccccc3C2)c2cccnc12	-10.3	n	n	n	n	n
CCn1c(C)nc2cc(-c3nnc(-c4c(-c5ccccc5)noc4C)o3)ccc21	n	n	34	n	n	n
C=CCN1CCc2nc(N)sc2CC1	x	x	x	x	x	n
CN(C)CCNC(=O)/C(=C/c1ccc(-c2cccc(Cl)c2)o1)NC(=O)c1ccccc1	-4.59	n	n	n	n	n
N#CC(c1ccc(Cl)cc1)N1CCOCC1 (stereo not given)	n	n	n	n	n	n
O=C(NCC1(O)CCCCC1)C1CCC(=O)N(Cc2cccc(C(F)(F)F)c2)C1 (stereo not given)	n	n	n	n	n	n
Cc1cccc(N2C(=O)CS/C2=N\NC(=O)c2ccc(Br)cc2)c1C	n	n	5.6	n	n	n
CC(C)CCCN1C(N(C)C)=NC[C@@H]1Cc1ccccc1	x	x	x	x	x	n
SMILES	Kir21 inh	KCNQ1 act	hERG protect	KCNQ1 block	KCNK9 block	KCNK3 inh
Cc1cc(C)c(C)c(S(=O)(=O)N(C)CCc2ccccn2)c1C	x	x	x	x	x	n
CCCN=C1CC(C)(C)CC(=O)/C1=C(/O)CCCN1C(=O)c2ccccc2C1=O	n	n	n	n	n	n
COc1ccc(Nc2c3c(nc4ccc(C)cc24)CCC3)cc1	n	n	n	8	n	n
O=C(C1CC(=O)N(c2ccccc2)C1)N1CCN(c2ccc(F)cc2)CC1 (stereo not given)	n	n	n	n	n	n
COC(=O)c1cc(=O)n(Cc2ccc(F)cc2)c(=Nc2ccccc2)s1	n	n	n	6	n	n
COc1ccc(NC(=O)c2ccc(COCC(F)(F)C(F)F)cc2)cc1OC	n	n	n	n	n	n
COc1cc(/C=C2/OC(=O)c3cc([N+](=O)[O-])ccc32)cc(OC)c1OC	n	n	11	n	n	n
COc1ccccc1C(=O)N/C(=N/c1nc(C)cc(C)n1)Nc1ccccc1	n	n	n	n	n	n
c1ccc2c(c1)oc1c(Nc3ccc(CN4CCOCC4)cc3)ncnc12	-5.02	n	n	n	n	n
Cc1ccccc1CS(=O)(=O)c1nnc([C@H](Cc2ccccc2)NC(=O)OC(C)(C)C)o1	n	12	n	n	n	n
N=c1c2c(-c3ccccc3)c(-c3ccccc3)n(Cc3ccccc3)c2ncn1CCCn1ccnc1	-8.7	n	n	n	n	n
CCCCN(C(=O)c1cc(CN2C(=O)c3ccccc3C2=O)ccc1OC)c1c(N)n(CC(C)C)c(=O)[nH]c1=O	x	x	x	x	x	n
CCOC(=O)c1c(NC(=O)C(C)Sc2cccc[n+]2[O-])sc2c1CCN(Cc1ccccc1)C2 (stereo not given)	x	x	x	x	x	n
Cc1nc(NC(=O)CSC2=NCCS2)sc1C(=O)N(C)C	n	n	n	n	n	n
CCC(C)c1ccccc1NC(=S)NC(=O)c1ccco1 (stereo not given)	n	29	32	n	n	n
COc1ccc(/C=C/C(=O)Nc2ccccc2C(=O)N2CCCC2)cc1	n	n	n	n	n	n
O=C(NCCOc1ccc(Cl)cc1)c1ccc2c(c1)OCCO2	x	x	x	x	x	n
NC(=O)CCS(=O)(=O)c1ccc(Cl)cc1	n	n	6.4	n	n	n
CCCCn1c(-c2ccccc2)cnc1SCC(=O)NCCc1ccc(OC)c(OC)c1	-6.3	n	n	n	n	n
Cc1ccc(CN2C(=O)NC(Cc3c[nH]c4ccccc34)C2=O)cc1 (stereo not given)	-4.3	n	n	n	n	n
COc1ccc(NC(=O)CN(C)C(=O)c2cccc(S(=O)(=O)Nc3ccccc3Cl)c2)cc1	n	n	n	n	n	n
COc1ccccc1N1CCN(C(=O)CSc2ncccc2-c2nc3ccccc3[nH]2)CC1	n	n	n	n	n	n
CCN(CC)c1ccc(C(=O)Nn2cnc3ccccc3c2=O)cc1	n	n	n	n	n	n
C=CCn1c(Cc2ccccc2)nc2c(cnn2-c2ccccc2)c1=O	n	n	n	n	n	n
O=C(NC1CC1)c1ccc2c(c1)C1C3CCC(C3)C1C(c1ccccc1)N2 (stereo not given)	n	n	5.2	n	n	n
SMILES	Kir21 inh	KCNQ1 act	hERG protect	KCNQ1 block	KCNK9 block	KCNK3 inh
Cc1ccc(NC(=O)C(=O)NNC(=O)c2cccs2)cc1	n	40	20.4	n	n	n
COc1cc(NCc2ccccc2O)c2ncccc2c1	n	n	n	n	n	n
CCC12CN(S(=O)(=O)c3ccc(C)cc3)CC(CC)(CN(S(=O)(=O)c3ccc(C)cc3)C1)C2=O	n	n	n	n	n	-9.1
Cc1cccc(OCC(=O)NCCCNC(=O)c2ccc(C)nc2)c1	n	n	n	n	n	n
O=C(NC(=S)N1CCN(C/C=C/c2ccccc2)CC1)c1c(F)cccc1F	n	7	n	n	n	n
O=C(N/N=C/c1sc(N2CCOCC2)nc1-c1ccccc1)c1ccccc1O	n	n	n	9	n	n
